Assay results as given in ChEMBL document CHEMBL4371058, “Design, synthesis and characterization of novel N-heterocyclic-1-benzyl-1H-benzo[d]imidazole-2-amines as selective TRPC5 inhibitors leading to the identification of the selective compound, AC1903” (Bioorg Med Chem Lett, 2019).
pIC50: −log10 of the molar value.

What was measured:
[1] = target: T1, Short transient receptor potential channel 5 (Mus musculus) (UniProt Q9QX29); assay: Inhibition of mouse TRPC5 expressed in Flp-In-T-Rex-HEK293 cells assessed as reduction in […]-induced channel current at 3 uM by automated patch clamp method relative to control; assay type: cell-based
T1 sequence (whole entry): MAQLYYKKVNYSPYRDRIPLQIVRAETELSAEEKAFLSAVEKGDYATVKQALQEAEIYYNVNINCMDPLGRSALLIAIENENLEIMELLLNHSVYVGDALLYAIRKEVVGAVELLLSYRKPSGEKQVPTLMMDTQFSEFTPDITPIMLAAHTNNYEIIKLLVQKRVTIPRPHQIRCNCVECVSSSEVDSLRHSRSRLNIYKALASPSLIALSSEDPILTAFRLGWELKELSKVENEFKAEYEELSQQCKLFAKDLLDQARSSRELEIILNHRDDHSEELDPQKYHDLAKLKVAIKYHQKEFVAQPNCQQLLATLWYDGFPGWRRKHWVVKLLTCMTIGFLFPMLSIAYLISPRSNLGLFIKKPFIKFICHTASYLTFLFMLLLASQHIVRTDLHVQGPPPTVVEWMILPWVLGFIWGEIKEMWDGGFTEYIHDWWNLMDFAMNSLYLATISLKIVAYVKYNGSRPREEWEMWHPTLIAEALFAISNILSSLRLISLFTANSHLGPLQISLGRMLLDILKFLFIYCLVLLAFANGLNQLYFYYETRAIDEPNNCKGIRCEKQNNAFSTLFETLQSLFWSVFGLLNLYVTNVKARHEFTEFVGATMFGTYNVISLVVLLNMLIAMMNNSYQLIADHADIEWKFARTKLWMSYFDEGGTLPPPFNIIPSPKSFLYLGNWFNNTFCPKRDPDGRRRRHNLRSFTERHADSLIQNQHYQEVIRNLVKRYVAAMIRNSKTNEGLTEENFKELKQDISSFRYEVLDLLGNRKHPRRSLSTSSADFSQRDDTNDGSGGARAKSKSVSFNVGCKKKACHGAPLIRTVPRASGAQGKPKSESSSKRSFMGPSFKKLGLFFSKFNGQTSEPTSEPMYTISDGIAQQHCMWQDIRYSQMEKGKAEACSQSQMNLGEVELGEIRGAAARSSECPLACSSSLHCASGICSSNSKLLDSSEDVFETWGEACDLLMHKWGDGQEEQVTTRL
Outline: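 Automated patch clamp (Syncropatch), one concentration in one well, >10 cells. At least one session across two assay plates. DMSO vehicle and a reference inhibitor run as controls on every plate. Result expressed as % inhibition.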

[2] = target: T2, Short transient receptor potential channel 5 (Mus musculus, UniProt Q9QX29); assay: Inhibition of mouse TRPC5 expressed in Flp-In-T-Rex-HEK293 cells assessed as reduction in […]-induced channel current by automated patch clamp method; assay type: cell-based
T2 sequence (Q9QX29 whole entry): T1 sequence (whole entry)
Outline: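 Automated patch clamp (Syncropatch) with multiple concentrations in multiple wells. IC50 determined from these wells.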

[3] = Cmax in rat at 25 mg/kg, ip; assay type: ADME, organism-based; parameters: dose 25 mg/kg, route intraperitoneal; details: in vivo
Outline: (§1)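 Single intraperitoneal dose of 25 mg/kg in 5% DMSO, 10% Tween80, 85% PBS.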

[4] = Tmax in rat at 25 mg/kg, ip; assay type: ADME, organism-based; details: in vivo; outline: as §1
[5] = AUC in rat at 25 mg/kg, ip; assay type: ADME, organism-based; details: in vivo; outline: as §1

SMILES: c1ccc(Cn2c(NCc3ccon3)nc3ccccc32)cc1
- inhibition [1]: 47%

SMILES: Cc1cccc(Cn2c(NCc3ccco3)nc3ccccc32)c1
- inhibition [1]: 94.6%
- pIC50 [2]: 5.32

SMILES: c1ccc(Cn2c(NCc3cc4ccccc4o3)nc3ccccc32)cc1
- inhibition [1]: 18%

SMILES: c1ccc(Cn2c(NCc3ccccn3)nc3ccccc32)cc1
- inhibition [1]: -1.8%

SMILES: c1coc(CNc2nc3ccccc3n2CC2CCCO2)c1 (configuration not stated)
- inhibition [1]: 65.2%

SMILES: c1ccc(Cn2c(NCc3ccncc3)nc3ccccc32)cc1
- inhibition [1]: 17.4%

SMILES: Cc1ncc(CNc2nc3ccccc3n2Cc2ccccc2)s1
- inhibition [1]: 35.7%

SMILES: CCCn1c(NCc2ccco2)nc2ccccc21
- inhibition [1]: 81.2%
- pIC50 [2]: 4.81

SMILES: c1ccc(Cn2c(NCc3ccco3)nc3ccccc32)cc1
- inhibition [1]: 100%
- Cmax [3]: 687 ng/mL
- pIC50 [2]: 5.39
- Tmax [4]: 6.6 min
- AUC [5]: 1130 ng·h/mL

SMILES: COc1ccc(Cn2c(NCc3ccco3)nc3ccccc32)cc1F
- inhibition [1]: 88.4%
- pIC50 [2]: 4.94

SMILES: c1ccc(Cn2c(NCc3cnco3)nc3ccccc32)cc1
- inhibition [1]: 33.3%

SMILES: c1coc(CNc2nc3ccccc3n2CCN2CCOCC2)c1
- inhibition [1]: 34.4%

SMILES: CC(Nc1nc2ccccc2n1Cc1ccccc1)c1nccs1 (configuration not stated)
- inhibition [1]: 45%

SMILES: c1ccc(Cn2c(NCc3nccs3)nc3ccccc32)cc1
- inhibition [1]: 42.5%

SMILES: c1ccc(Cn2c(NCc3ncco3)nc3ccccc32)cc1
- inhibition [1]: 19.1%

SMILES: Cc1nc(CNc2nc3ccccc3n2Cc2ccccc2)no1
- inhibition [1]: 19.8%

SMILES: Brc1ccc(OCCn2c(NCc3ccco3)nc3ccccc32)cc1
- inhibition [1]: 91.1%

SMILES: Cc1nc2ccccc2n1Cc1ccccc1
- inhibition [1]: 19%

SMILES: O=C(Nc1nc2ccccc2n1Cc1ccccc1)c1ccco1
- inhibition [1]: 38.5%

SMILES: N#Cc1ccc(Cn2c(NCc3ccco3)nc3ccccc32)cc1
- inhibition [1]: 50.5%

SMILES: CC(Nc1nc2ccccc2n1Cc1ccccc1)c1ccco1 (configuration not stated)
- inhibition [1]: 91.4%
- pIC50 [2]: 5.35

SMILES: Clc1ccc(Cn2c(NCc3ccco3)nc3ccccc32)cc1
- inhibition [1]: 70.9%

SMILES: CN(Cc1ccco1)c1nc2ccccc2n1Cc1ccccc1
- inhibition [1]: 41.7%

SMILES: Cc1ccoc1CNc1nc2ccccc2n1Cc1ccccc1
- inhibition [1]: 82.3%
- pIC50 [2]: 5.16

SMILES: c1coc(CNc2nc3ccccc3n2CC2CCC2)c1
- inhibition [1]: 117%

SMILES: Clc1cccc(Cn2c(NCc3ccco3)nc3ccccc32)c1
- inhibition [1]: 70.2%

SMILES: Cc1cc2nc(NCc3ccco3)n(Cc3ccccc3)c2cc1C
- inhibition [1]: 123%
- pIC50 [2]: 4.91

SMILES: Fc1ccc(Cn2c(NCc3ccco3)nc3ccccc32)c(F)c1
- inhibition [1]: 87%
- pIC50 [2]: 5.07

SMILES: Fc1cccc(Cn2c(NCc3ccco3)nc3ccccc32)c1
- inhibition [1]: 61.9%

SMILES: c1ccc(Cn2c(NCc3ccco3)nc3cccnc32)cc1
- inhibition [1]: 31.2%

SMILES: Fc1ccc(Cn2c(NCc3ccco3)nc3ccccc32)cc1
- pIC50 [2]: 5.74

SMILES: Fc1cc(Cl)ccc1Cn1c(NCc2ccco2)nc2ccccc21
- inhibition [1]: 128%
- pIC50 [2]: 4.74

SMILES: Clc1cc2nc(NCc3ccco3)n(Cc3ccccc3)c2cc1Cl
- inhibition [1]: 28.2%

SMILES: c1coc(CNc2nc3ccccc3n2CC2CCCCC2)c1
- inhibition [1]: 61.6%

SMILES: Clc1ccccc1Cn1c(NCc2ccco2)nc2ccccc21
- inhibition [1]: 2.6%

SMILES: c1ccc(Cn2c(NCc3cccs3)nc3ccccc32)cc1
- inhibition [1]: 150%
- pIC50 [2]: 5.20

SMILES: Fc1ccccc1Cn1c(NCc2ccco2)nc2ccccc21
- inhibition [1]: 54.4%

SMILES: c1ccc(CNc2nc3ccccc3n2Cc2ccccc2)cc1
- inhibition [1]: 32.8%

SMILES: Fc1ccc(Cn2c(NCc3ccco3)nc3cccnc32)cc1
- inhibition [1]: 21.7%

SMILES: Cc1nnc(CNc2nc3ccccc3n2Cc2ccccc2)s1
- inhibition [1]: 30%

SMILES: c1ccc(Cn2c(Nc3ccccc3)nc3ccccc32)cc1
- inhibition [1]: 18.9%

SMILES: c1ccc(Cn2c(Nc3cccnc3)nc3ccccc32)cc1
- inhibition [1]: 19.9%

SMILES: c1ccc(Cn2c(NCc3cccnc3)nc3ccccc32)cc1
- inhibition [1]: 12%

SMILES: Fc1ccc(Cn2c(NCc3ccco3)nc3ccccc32)c(Cl)c1
- inhibition [1]: 23.6%
